Laboratory results published in PubChem BioAssay AID822 (SRMLSC, 2007).

tested on: HUVEC proliferation, viability ATP luminescence; assay: growth suppression of umbilical vein endothelial cells – cell-based, HUVEC, ATP luminescence, dose response (AID 822);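 note: cells exposed to compound for 72 h before the ATP read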
In short: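 Material – HUVEC · Amount – 1250 HUVEC cells seeded per well · Medium – EBM plus 2% FBS · Dosing – dose series 0.039 to 20 µM, DMSO 0.2% · Times – 72 h exposure, 37 °C · Detection – ATP luminescence · Read-out basis – % viability and fitted EC50 · Format – collagen-coated plates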

SMILES | EC50
CCCCCCn1c(O)c(C=NC2CCCCC2N)c(=O)[nH]c1=O (stereo not drawn) | 9.15 µM
N=c1c2c(-c3ccccc3)c(-c3ccccc3)n(Cc3ccco3)c2ncn1Cc1ccco1 | 1.82 µM
CN1CCN(S(=O)(=O)c2ccc(NC(=O)Nc3cccc(Cl)c3)cc2)CC1 | 6.85 µM
N=c1c2c(-c3ccccc3)c(-c3ccccc3)oc2ncn1CCCN1CCOCC1 | 13.6 µM
Cc1ccc(C2Oc3ccccc3C3=C2C(c2cccs2)n2ncnc2N3)cc1 (stereo not drawn) | 13.4 µM
Cc1ccccc1C(=O)c1cccn1CC(=O)NCCN1CCN(c2cccc(C)c2C)CC1 | 8.36 µM
CN1CCN(c2ccccc2NC(=O)c2ccc(OCc3ccccc3)cc2)CC1 | 10.8 µM
CCCCCCCCOC(=O)C1=C(C)Nc2nnnn2C1c1cccs1 (stereo not drawn) | 6.74 µM
CCn1cc(C(=O)NCCc2ccccc2)c(=O)c2cc(F)c(N3CCN(C)CC3)cc21 | 16.8 µM
c1ccc(-c2noc(-c3ccc4c(c3)OCO4)n2)nc1 | 2.47 µM
Cn1c(=O)n(C)c2cc(NC(=O)CCl)ccc21 | 12.2 µM
CN1CCN(Cc2cc(COCc3ccccc3)c3cccnc3c2O)CC1 | 6.08 µM
COC(=O)COc1ccc(S(=O)(=O)NCCC2=CCCCC2)cc1 | 10.4 µM
COc1cc(/C=C(/C(=O)c2cccs2)c2nc3ccccc3[nH]2)cc(OC)c1O | 1.99 µM
CN1CCN(c2ccc(NC(=O)c3cccc(OCc4ccccc4)c3)cc2)CC1 | 11.4 µM
Cc1ccccc1-c1nc(CN2CCC(C(=O)NCCCN3CC(C)CC(C)C3)CC2)c(C)o1 (stereo not drawn) | 4.85 µM
COc1cccc(C(=O)CSc2nnc(-c3cc(OC)cc(OC)c3)o2)c1 | 18.2 µM
Cc1cc(NC(=O)COC(=O)C(Nc2ccc(C(F)(F)F)cc2Cl)C(C)C)no1 (stereo not drawn) | 12.2 µM
Cc1ccc(C(=O)c2c(C)oc3c2C(=O)C(=O)c2ccccc2-3)cc1 | 20 µM
CN1CCN(CCCN2c3ccccc3Sc3ccc(C(F)(F)F)cc32)CC1 | 6.57 µM
Cc1nc2c(-c3ccccc3)c(C)[nH]n2c(=O)c1Cl | 10.5 µM
CCCCc1oc2ccccc2c1C(=O)c1cc(I)c(OCCN(CC)CC)c(I)c1 | 5.72 µM

SMILES | EC50
Cc1cccc(C)c1OCC(=O)N=Nc1c(O)[nH]c2ccc(Br)cc12 | 7.15 µM
CCC(C)[C@@H](NC(=O)OC(C)(C)C)c1nnc(S(=O)(=O)Cc2cccc(C)c2)o1 (stereo partly drawn) | 19.3 µM
COc1cc(N=c2ssnc2Cl)c(OC)cc1Cl | 20.9 µM
Cc1ccc(S(=O)(=O)c2c(C)nn(C(C)(C)C)c2OC(=O)c2cccs2)cc1 | 8.95 µM
CCC(C)NC(=O)c1c(N)n(/N=C/c2ccccn2)c2nc3ccccc3nc12 (stereo not drawn) | 9.34 µM
COc1ccc(C(=O)C(CN2CCOCC2)c2ccccc2)cc1F (stereo not drawn) | 7.19 µM
COc1cccc(C(=O)c2sc(NC(C)C)nc2N)c1 | 16.2 µM
Cn1c2ccccc2c(=O)c2c(=O)n(C3CCCCC3)c(-c3cccs3)nc21 | 8.3 µM
COc1ccc(NC(=O)c2oc3ccccc3c2NC(=O)COc2ccccc2OC)c(OC)c1 | 2.8 µM
OC(COc1ccc(Cl)c2ccccc12)CN1CCN(c2ccccn2)CC1 (stereo not drawn) | 12.3 µM
COCCCn1[nH]c2c3c(ccc2c1=O)C(=O)c1ccccc1C3=O | 4.66 µM
COc1ccc2c(c1)c1nc3ccccc3nc1n2CC(=O)OC(C)C | 11.3 µM
CCC1(C)Cc2c(sc3[nH]c(=S)n(Cc4ccccc4)c(=O)c23)CO1 (stereo not drawn) | 3.07 µM
COc1ccc(-n2nc(C(=O)NCc3ccco3)c3c4ccccc4n(C)c3c2=O)cc1Cl | 19.7 µM
COc1cc(-c2nc(-c3ccc(NC(=O)c4ccc(Br)o4)cc3)no2)cc(OC)c1OC | 7.42 µM
COc1ccc(C(C[N+](=O)[O-])c2c(-c3ccccc3)cc3ccccn23)cc1 (stereo not drawn) | 11.1 µM
CN1C[C@H](CNC(=O)OCc2ccccc2)C[C@@H]2c3cccc4c3c(cn4C)C[C@H]21 | 8.44 µM
CCOc1ccccc1-n1c(CN2CCN(C(=O)c3ccco3)CC2)nc2ccccc2c1=O | 12.3 µM
CCc1[nH]nc2c1C(c1ccc(Br)s1)C(C#N)=C(N)O2 (stereo not drawn) | 14 µM
Cc1ccc(/C=C/C(=O)c2ccccc2)cc1 | 17.1 µM
Cc1c(CCOC(=O)C2C3CC4CC(C3)CC2C4)sc[n+]1CC(=O)c1ccc(Br)cc1 (stereo not drawn) | 11.4 µM
